The list is not random: actives were taken first. Their share in the collection is about 3.4%.
CHT inh: human CHT choline transport inhibition; 310,000 tested, 0.86% active; B-score at 10 µM; CHT-expressing cells, membrane potential dye, choline response; hits give low values; Q9GZV3;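 active means B-score over 3 SD under the library average, and starting fluorescence ratio not unusually high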;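 further: choline stimulus applied at its EC90 after an EC20 pre-addition; B-score computed on integrated fluorescence ratio after choline addition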
ANO1 activ: activates or potentiates the mouse TMEM16A chloride channel; Q8BHY3; HEK293 TMEM16A/YFP-H148Q/I152L, iodide quench fluorescence; hits give low values; B-score at 10 µM; 340,000 tested, 0.3% active; AID 623877;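 active means fluorescence-ratio B-score plate-corrected deviation score at least 3 library SD below zero, with starting fluorescence score within 5 deviations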;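 further: channel opened by trigger with iodide after compound preincubation; score built on the fluorescence ratio of max minus min over baseline; more negative score means more quench and so TMEM16A activation or potentiation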
IMP-1 inhibitor: blocks Pseudomonas aeruginosa IMP-1 metallo-beta-lactamase; purified IMP-1, nitrocefin hydrolysis, epi-absorbance fluorescence; inhibition, % at 5.6 µM; 290,000 tested, 0.45% active;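 active means inhibition above the mean plus 3 SD of all compounds in the same screening run, cut at about 4.5% in these data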
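System: Purified IMP-1 | Read-out basis: Percent enzyme inhibition | Controls: IMP-1 with DMSO as 0%, enzyme-free DMSO as 100% | Replicates: One well per compound | Doses: 5.6 µM nominal single concentration | Detection: Epi-absorbance fluorescence, 480 nm excitation, 530 nm emission | Incubation: 25 °C, 15 min preincubation, 25 min reaction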
TMEM16A inh: mouse TMEM16A channel inhibition, primary screen. Q8BHY3. HEK293 TMEM16A/YFP iodide influx fluorescence, ionomycin. normalized B-score (activity score, 25-100; higher = stronger inhibition) at 10 µM. 310,000 tested, 1.2% active;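 active means ratio plate-corrected score three or more library SD toward inhibition, starting fluorescence score within five deviations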;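 further: score derived from kinetic fluorescence span divided by baseline fluorescence per well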
VIM-2 inhibitor: blocks Pseudomonas aeruginosa VIM-2 metallo-beta-lactamase; purified VIM-2, nitrocefin hydrolysis, epi-absorbance fluorescence; 290,000 tested, 0.89% active; inhibition, % at 5.6 µM;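 active means inhibition above the mean of all tested compounds plus 3 SD, cutoff set per screening run, cut at about 7.5% in these data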;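 further: red hydrolysis product quenches plate fluorescence so inhibitors raise well fluorescence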
CHT allo act: allosteric activators of human choline transporter CHT; Q9GZV3; CHT-expressing cells, membrane potential dye, choline EC20; hits give high values; LV-AA mutant CHT in HEK293 cells; B-score at 10 µM; 310,000 tested, 0.49% active; AID 488977;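 active means initial fluorescence not abnormally high and integrated response B-score, plate-corrected, over 3 SD above library mean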
TMEM16A reconf: TMEM16A (mouse) chloride channel inhibition, re-confirmation | shares compounds with TMEM16A inh | HEK293 TMEM16A/YFP-H148Q, iodide quench fluorescence; ionomycin added to raise cell calcium | inhibition, % at 10 µM | 2,300 tested, 39% active | AID 652189;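 active means mean duplicate percent inhibition, scaled so buffer wells are 0 and the reference blocker 100, over three buffer SD above buffer mean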
HEK293 Ca mobil: calcium mobilization counter-screen hit for TMEM16A inhibitor series. shares compounds with TMEM16A inh. 2,300 tested, 2% active. TMEM16A/YFP HEK293, Fluo4 calcium mobilization. calcium response (% of ionomycin), % at 10 µM;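 active means duplicate-averaged calcium signal over 20% of the ionomycin maximum, relative to buffer baseline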;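 further: each well's signal is peak minus trough fluorescence divided by its pre-addition baseline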
YFP-HEK293 quench: counter-screen for TMEM16A inhibitors: effect in parental YFP-HEK293 cells; shares compounds with TMEM16A inh; iodide YFP quench, ionomycin; YFP ratio F(max-min)/F0 at 10 µM; 2,300 tested, under 10 active; AID 652233;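 active means yellow fluorescent protein signal ratio exceeding the buffer control mean by over 5 SD of those controls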;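 further: ratio is mean of duplicate wells from kinetic YFP trace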
ClC-1 rat inh: rat ClC-1 inhibition, TMEM16A specificity screen | 2,300 tested, under 10 active | AID 652236 | CHO ClC-1-YFP, iodide influx fluorescence quench; iodide control reads 0, buffer control 100 | ratio percent, % at 10 µM | shares compounds with TMEM16A inh;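 active means duplicate-mean ratio percent above the mean of iodide-only control wells, which defines zero, plus 5 of their SD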;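 further: higher percent means stronger block of ClC-1 iodide influx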
Target sequence (P35524 whole entry, looked up): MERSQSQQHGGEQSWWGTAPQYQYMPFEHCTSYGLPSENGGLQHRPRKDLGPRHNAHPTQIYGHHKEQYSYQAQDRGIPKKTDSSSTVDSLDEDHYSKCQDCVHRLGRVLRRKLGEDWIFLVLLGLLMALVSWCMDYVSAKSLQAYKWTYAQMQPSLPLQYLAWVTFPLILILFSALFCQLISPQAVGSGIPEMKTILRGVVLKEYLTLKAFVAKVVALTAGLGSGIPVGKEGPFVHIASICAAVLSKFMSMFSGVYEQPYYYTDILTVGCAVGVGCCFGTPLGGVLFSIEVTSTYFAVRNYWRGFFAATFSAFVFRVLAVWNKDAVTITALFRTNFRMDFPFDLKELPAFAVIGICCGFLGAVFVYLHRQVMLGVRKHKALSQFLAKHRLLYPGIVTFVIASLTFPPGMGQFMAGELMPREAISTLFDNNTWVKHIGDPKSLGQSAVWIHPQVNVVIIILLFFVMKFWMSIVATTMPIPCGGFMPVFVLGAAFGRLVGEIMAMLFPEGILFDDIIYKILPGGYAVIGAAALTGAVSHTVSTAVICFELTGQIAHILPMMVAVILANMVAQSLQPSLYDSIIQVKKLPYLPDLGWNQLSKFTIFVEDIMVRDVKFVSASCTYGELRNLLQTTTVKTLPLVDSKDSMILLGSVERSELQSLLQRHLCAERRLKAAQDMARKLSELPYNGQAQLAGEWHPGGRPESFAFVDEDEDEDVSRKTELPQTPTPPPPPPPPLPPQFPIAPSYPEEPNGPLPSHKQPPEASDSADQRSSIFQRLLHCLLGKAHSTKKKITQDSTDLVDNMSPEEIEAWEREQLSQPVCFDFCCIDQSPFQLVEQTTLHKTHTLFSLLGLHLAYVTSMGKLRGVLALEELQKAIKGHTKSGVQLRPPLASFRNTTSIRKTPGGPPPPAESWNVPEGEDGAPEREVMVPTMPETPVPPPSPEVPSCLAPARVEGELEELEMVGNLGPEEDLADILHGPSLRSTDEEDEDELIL
Large screens that a line does not name were inactive (follow-up assays come after a bar, where shown).

OCCN1CCN(CCCN2c3ccccc3Sc3ccc(Cl)cc32)CC1	none
COc1ccc(C)cc1N(CC(=O)NC1CCCC1)C(=O)Cn1nnc(-c2ccc(C)o2)n1	none (no result: CHT inh, TMEM16A inh, CHT allo act)
COc1cccc(C(=O)Nc2ccc(C(=O)c3ccccc3)cc2)c1	TMEM16A inh 100 | TMEM16A reconf 26% | HEK293 Ca mobil inactive | YFP-HEK293 quench inactive | ClC-1 rat inh inactive
CCCCC(=O)Oc1c(S(=O)(=O)c2ccccc2)c(C)nn1C(C)(C)C	TMEM16A inh 25 | TMEM16A reconf inactive | HEK293 Ca mobil inactive | YFP-HEK293 quench inactive | ClC-1 rat inh inactive
COc1ccc(Cc2nc(C(=O)Nc3ccc(F)cc3)cs2)cc1	TMEM16A inh 100 | TMEM16A reconf 26% | HEK293 Ca mobil inactive | YFP-HEK293 quench inactive | ClC-1 rat inh inactive
Cc1ccc2nc(N/C(=N/S(=O)(=O)c3cccs3)c3ccccc3Cl)sc2c1	none
CC(C)C(NC(=O)c1c(F)cccc1F)C(=O)N1CCN(c2ncccn2)CC1 (configuration not stated)	none (no result: CHT inh, IMP-1 inhibitor, TMEM16A inh, VIM-2 inhibitor, CHT allo act)
CCOc1ccc(CONS(=O)(=O)c2ccc(NC(C)=O)cc2)cc1Cl	TMEM16A inh 25 | TMEM16A reconf 23% | HEK293 Ca mobil inactive | YFP-HEK293 quench inactive | ClC-1 rat inh inactive
COc1ccc(NS(=O)(=O)N2CCOCC2)cc1	none
CC(=O)N1C(=O)C(=C2C=C(C)OC(C)=C2)c2ccccc21	none | TMEM16A reconf 28% | HEK293 Ca mobil inactive | YFP-HEK293 quench inactive | ClC-1 rat inh inactive
Cc1ccc2c(c1)sc(-c1ccc(N(C)C)cc1)[n+]2C	none
CCN(CC)S(=O)(=O)c1cc(NS(=O)(=O)c2cccc(Cl)c2)ccc1C	TMEM16A inh 25 | TMEM16A reconf 28% | HEK293 Ca mobil inactive | YFP-HEK293 quench inactive | ClC-1 rat inh inactive
N#CCC(=O)Nc1ccc(C(=O)OCC(=O)Nc2ccccc2-c2ccccc2)cc1	TMEM16A inh 100 | TMEM16A reconf inactive | HEK293 Ca mobil inactive | YFP-HEK293 quench inactive | ClC-1 rat inh inactive
O=C(c1ccc(Cl)c(Cl)c1)N1CCN(c2ccccn2)CC1	none
Cc1ccc(-c2csc(NC(=O)CSC3=NCCS3)n2)cc1	TMEM16A inh 100 | TMEM16A reconf 51% | HEK293 Ca mobil inactive | YFP-HEK293 quench inactive | ClC-1 rat inh inactive
O=C(CNc1cccc(S(=O)(=O)N2CCCC2)c1)Nc1cccc(Br)c1	TMEM16A inh 25 (no result: IMP-1 inhibitor, VIM-2 inhibitor) | TMEM16A reconf 16% | HEK293 Ca mobil inactive | YFP-HEK293 quench inactive | ClC-1 rat inh inactive
Cc1cccc(-n2cnc3cc(C(=O)N4CCCCC4)ccc32)c1	TMEM16A inh 25 | TMEM16A reconf inactive | HEK293 Ca mobil inactive | YFP-HEK293 quench inactive | ClC-1 rat inh inactive
CCCn1c(=O)c(C(=O)NNC(=O)c2ccccc2Cl)c(O)c2ccccc21	ANO1 activ -4.6, TMEM16A inh 100 | TMEM16A reconf inactive | HEK293 Ca mobil inactive | YFP-HEK293 quench inactive | ClC-1 rat inh inactive
CCSc1nnc(NC(=O)Cc2ccc(OC)c(OC)c2)s1	TMEM16A inh 100 | TMEM16A reconf inactive | HEK293 Ca mobil inactive | YFP-HEK293 quench inactive | ClC-1 rat inh inactive
CCOC(=O)N1CCN(C(=O)C2CCCN(Cc3nc(-c4ccc(Cl)cc4)oc3C)C2)CC1 (configuration not stated)	TMEM16A inh 25 | TMEM16A reconf inactive | HEK293 Ca mobil inactive | YFP-HEK293 quench inactive | ClC-1 rat inh inactive
COc1cccc(NC(=O)C2CCN(c3cnccn3)CC2)c1	none
CC(C)(C)c1ccc(NC(=O)COc2ccc(-n3ccnc3)cc2)cc1	TMEM16A inh 100 | TMEM16A reconf 44% | HEK293 Ca mobil inactive | YFP-HEK293 quench inactive | ClC-1 rat inh inactive
Cc1cc(C)c(C#N)c(SCc2ccccc2)n1	TMEM16A inh 25 | TMEM16A reconf inactive | HEK293 Ca mobil inactive | YFP-HEK293 quench inactive | ClC-1 rat inh inactive
COc1ccc(-c2cc3c(=O)n(CC(=O)N4CCCCC4)ncn3n2)cc1	none
N#CC1=C(N)N2C(=C(C#N)C1c1ccc(Br)cc1)Nc1ccccc12 (configuration not stated)	TMEM16A inh 25 (no result: ANO1 activ) | TMEM16A reconf 16% | HEK293 Ca mobil inactive | YFP-HEK293 quench inactive | ClC-1 rat inh inactive
CCOc1ccccc1Cn1c(=O)oc2ccc(C)cc21	none
COc1ccccc1CCNC(=O)c1ccc(NC(=O)CC2SC(N3CCCCC3)=NC2=O)cc1 (configuration not stated)	none (no result: CHT inh, IMP-1 inhibitor, TMEM16A inh, VIM-2 inhibitor, CHT allo act)
Nc1ccc(S(=O)(=O)N2CCC(Cc3ccccc3)CC2)cc1	none
CC1CCC(NC(=O)CCS(=O)(=O)c2ccc3c(c2)NC(=O)CS3)CC1 (configuration not stated)	TMEM16A inh 25 | TMEM16A reconf inactive | HEK293 Ca mobil inactive | YFP-HEK293 quench inactive | ClC-1 rat inh inactive
Cc1oc(-c2ccc(Cl)cc2)nc1CN1CCCC(C(=O)NC2CC2)C1 (configuration not stated)	none
Cc1cccc(C)c1NS(=O)(=O)c1ccc(-c2cnc(C3CC3)o2)cc1	TMEM16A inh 25 | TMEM16A reconf 29% | HEK293 Ca mobil inactive | YFP-HEK293 quench inactive | ClC-1 rat inh inactive
C[C@H](NC(=O)C1CC(=O)N(c2ccc3c(c2)OCCO3)C1)C(=O)N1CCCCC1 (some centres not stated)	none
CCc1ccc(S(=O)(=O)N2CCN(c3ncccn3)CC2)cc1	none
Cc1c(C)c2cc(Cl)c(O)c(CN3CCCCC3)c2oc1=O	none (no result: ANO1 activ)
CCOC(=O)N1CCN(Cc2nc(N)nc(Nc3ccc(Oc4ccccc4)cc3)n2)CC1	TMEM16A inh 25 | TMEM16A reconf 17% | HEK293 Ca mobil inactive | YFP-HEK293 quench inactive | ClC-1 rat inh inactive
CCOc1ccc(C(C)NC(=S)NC2CCCCC2)cc1 (configuration not stated)	none
CCCCCCNC(=O)CC(c1ccccc1)c1cc(Br)ccc1O (configuration not stated)	TMEM16A inh 100 | TMEM16A reconf 47% | HEK293 Ca mobil inactive | YFP-HEK293 quench inactive | ClC-1 rat inh inactive
CCCCCCCCCCCCN1[C@@H](CC(C)=O)c2cc(C(F)(F)F)ccc2S1(=O)=O	none (no result: IMP-1 inhibitor, VIM-2 inhibitor)

Screening results: PubChem BioAssay, several laboratories
